The other results are listed elsewhere or left out. A number with no mark means an inactive call. Active and inactive are the calls of the source.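 How the source made its calls: active means average inhibition over triplicates above the hit cutoff set in the earlier primary screen (cut at about 25% in these data); inactive means the rest.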
Target: ADP-ribosylation factor GTPase-activating protein 1 (Rattus norvegicus) (UniProt Q62848)
Test: retest of rat ARFGAP1 GAP activity blockers – biochemical, fluorescence polarization, triplicate, confirmation (AID 651608);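 further: 0% = Arfgap1 plus ARF1-GTP with DMSO and 100% = wells lacking Arfgap1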
Details: ARFGAP1-stimulated ARF1 GTP hydrolysis, GDP tracer FP; at 16.5 µM; hits give high values
Summary of the method: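 Material: rat Arfgap1 GAP domain (residues 1-136) acting on human ARF1 Δ1-17. Medium: HEPES-based assay buffer at pH 7.5. Dosing: 16.5 µM, one dose. Incubation: 20 min compound–enzyme pre-incubation, 120 min hydrolysis at 25 °C, 60 min detection. Technique: GDP tracer fluorescence polarization. Benchmarks: high control wells lacking Arfgap1. Repeats: three replicates.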

Sequence of ADP-ribosylation factor GTPase-activating protein 1 (Rattus norvegicus) (Q62848 whole entry, looked up): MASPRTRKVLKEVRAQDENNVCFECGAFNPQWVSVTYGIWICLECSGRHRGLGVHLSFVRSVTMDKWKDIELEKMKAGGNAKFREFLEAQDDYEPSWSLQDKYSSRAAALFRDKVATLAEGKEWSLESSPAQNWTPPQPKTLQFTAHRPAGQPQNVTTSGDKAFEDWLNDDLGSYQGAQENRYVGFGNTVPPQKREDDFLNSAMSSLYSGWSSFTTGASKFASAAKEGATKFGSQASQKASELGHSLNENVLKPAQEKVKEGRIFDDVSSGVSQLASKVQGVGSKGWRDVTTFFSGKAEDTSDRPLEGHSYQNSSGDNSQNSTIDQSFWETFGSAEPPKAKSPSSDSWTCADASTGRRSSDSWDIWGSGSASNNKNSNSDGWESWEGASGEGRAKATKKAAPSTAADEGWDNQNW

Row | SMILES | inhibition
1 | CCOC(=O)C1CCN(C(c2cc3cc(C)cc(C)c3[nH]c2=O)c2nnnn2C2CCCCC2)CC1 (stereo unspecified) | 0.48%
2 | Cc1ccc2nc(SCC(=O)N3CC(C)OC(C)C3)nc(=O)n2c1 (stereo unspecified) | 90.3% (active)
3 | O=C(CCc1ccccc1)Nc1ncc([N+](=O)[O-])s1 | -7.17%
4 | Cc1cc(C)cc(NC(=O)C2CCCN(S(=O)(=O)c3ccc4[nH]c(=O)ccc4c3)C2)c1 (stereo unspecified) | 0.48%
5 | O=C(O)CSCc1ccc(C(=O)O)o1 | 5.16%
6 | OC(COc1cccc(OCC(O)CN2CCCC2)c1)CN1CCCC1 (stereo unspecified) | 1.32%
7 | Cc1ccc(-n2ncc3c2ncn2nc(-c4ccco4)nc32)c(C)c1 | 3.31%
8 | CCn1c(SCc2cc(=O)n3ccsc3n2)nc2ccccc21 | -5.82%
9 | CCO[C@@H]1OC(C(N)=O)=C[C@H](c2ccc(Br)cc2)[C@H]1CCCO | 0.74%
10 | COc1ccc(C(N)c2csc(NC(=O)Nc3cccc(C(F)(F)F)c3)n2)cc1 (stereo unspecified) | 19.2%
11 | c1ccc(-c2cc(-c3nnc4sc(-c5ccccn5)nn34)[nH]n2)cc1 | 36.3% (active)
12 | COc1cccc(CNc2nc(C(F)(F)F)nc3ccccc23)c1 | 8.01%
13 | CCN(CC)c1ccc(NC(=O)CN2CCN(c3ccccn3)CC2)cc1 | -5.51%
14 | CCNS(=O)(=O)c1ccc(NC(=O)Nc2cccc(C(F)(F)F)c2)cc1 | 18.2%
15 | COCCNc1cc(-c2ccccc2)nc2cc(-c3cccc(F)c3)nn12 | 10.8%
16 | COc1ccc(Cl)cc1NC(=O)Cn1nc(-c2ccc(C)cc2)n(C)c1=S | 1.54%
